We go through 24 molecules from ChEMBL document CHEMBL2034847, “Discovery of Plasmodium vivax N-myristoyltransferase inhibitors: screening, synthesis, and structural characterization of their binding mode” (J Med Chem, 2012).

The term pKi denotes the Ki on a negative log10 scale, so that one unit is a factor of ten. The term pIC50 denotes −log10 of the IC50, conventionally taken in molar units.

Experiment [1] in a line: Inhibition of Plasmodium vivax recombinant N-myristoyltransferase using human pp60Src92-16 amino acids) as substrate. Particulars: for pKi: read-out: Ki(app). The gist of the method:
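Recombinant P. vivax NMT in a 96-well fluorogenic NMT assay. Values are reported as apparent Ki, mean ± SD from duplicates.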

Experiment [2] concerns the target T1, Glycylpeptide N-tetradecanoyltransferase 1 (Homo sapiens, UniProt P30419).
T1 sequence (P30419 whole entry): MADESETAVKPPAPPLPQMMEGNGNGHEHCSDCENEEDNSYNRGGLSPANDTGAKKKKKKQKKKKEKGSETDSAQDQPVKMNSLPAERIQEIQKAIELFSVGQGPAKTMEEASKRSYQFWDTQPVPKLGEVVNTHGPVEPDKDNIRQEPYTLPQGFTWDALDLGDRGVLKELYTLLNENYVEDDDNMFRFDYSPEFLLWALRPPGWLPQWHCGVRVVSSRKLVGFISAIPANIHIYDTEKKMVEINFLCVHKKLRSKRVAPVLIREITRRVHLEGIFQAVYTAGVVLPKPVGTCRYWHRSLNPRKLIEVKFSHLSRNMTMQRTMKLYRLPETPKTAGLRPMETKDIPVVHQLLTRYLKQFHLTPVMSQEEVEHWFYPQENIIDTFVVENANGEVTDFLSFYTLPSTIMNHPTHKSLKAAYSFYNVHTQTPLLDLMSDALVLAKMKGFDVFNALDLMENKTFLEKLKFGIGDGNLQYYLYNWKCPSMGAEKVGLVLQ
The experiment can be described thus: Inhibition of human N-myristoyltransferase 1 using human pp60Src92-16 amino acids) as substrate. The conditions noted are these: read-out: Ki(app).

Experiment [3] deals with T2, Glycylpeptide N-tetradecanoyltransferase 2 (Homo sapiens, UniProt O60551).
T2 sequence (O60551 whole entry): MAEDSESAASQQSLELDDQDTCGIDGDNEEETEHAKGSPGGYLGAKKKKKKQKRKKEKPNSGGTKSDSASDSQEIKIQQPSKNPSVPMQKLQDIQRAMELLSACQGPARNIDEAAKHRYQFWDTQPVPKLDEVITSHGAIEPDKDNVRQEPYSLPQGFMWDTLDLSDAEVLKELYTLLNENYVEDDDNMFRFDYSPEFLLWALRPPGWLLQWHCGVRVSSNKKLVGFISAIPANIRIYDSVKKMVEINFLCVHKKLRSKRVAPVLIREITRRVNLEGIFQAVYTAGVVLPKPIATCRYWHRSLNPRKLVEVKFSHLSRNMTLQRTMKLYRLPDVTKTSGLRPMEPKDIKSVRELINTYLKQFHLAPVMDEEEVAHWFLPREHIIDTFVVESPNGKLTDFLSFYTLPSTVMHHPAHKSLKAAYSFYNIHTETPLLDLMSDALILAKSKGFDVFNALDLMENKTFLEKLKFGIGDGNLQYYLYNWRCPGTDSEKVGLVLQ
The experiment can be described thus: Inhibition of human N-myristoyltransferase 2 using human pp60Src92-16 amino acids) as substrate. The conditions noted are these: read-out: Ki(app). Summed up:
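Recombinant human NMT2 was tested in a fluorogenic plate assay adapted from a published NMT method. Apparent Ki values are the mean ± SD of duplicates.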

pIC50, pKi: −log10 of the molar value.

`CCOC(=O)c1cnc2ccc(OC)cc2c1SCCC#N`: in experiment [1], the pKi is 5.32.

Turning to `CCCCc1c(C)nc2ccc(OC)cc2c1SCCCC#N`, the pKi in experiment [1] is 4.45; in experiment [2] it was 4.32; in experiment [3], 4.34.

Turning to `CCOC(=O)c1cnc2ccc(Cl)cc2c1SCCC#N`, the results for the pKi in experiment [1], in experiment [2] and in experiment [3] were 4.98, less than 4.00 and less than 4.00, respectively.

Regarding `CCOC(=O)c1cnc2ccc(C(C)=O)cc2c1SCCC#N`, in experiment [1], the negative-log Ki (pKi) was less than 4.00.

Turning to `CCCc1nc2ccccc2c(SCCC#N)c1C(=O)OCC`, the pKi in experiment [1], in experiment [2] and in experiment [3] was less than 4.00 each time.

For the molecule `CCCCc1c(C)nc2ccc(OC)cc2c1SCCc1ccccc1`, in experiment [1], the negative-log Ki (pKi) is less than 4.00.

As to `CCc1ccc2c(c1)S(=O)(=O)C(C(F)(F)F)CO2` (stereo not drawn), the pIC50 in experiment [1] is 4.94.

As for `CCc1c(C)nc2ccc(OC)cc2c1SCCC#N`, the pKi in experiment [1] was 5.49; in experiment [3], 4.63.

On to `CCOC(=O)c1cnc2ccc(C(C)O)cc2c1SCCC#N` (stereo not drawn), for which the pKi in experiment [1] is less than 4.00.

Regarding `CCOC(=O)c1c(C)nc2ccccc2c1NCC#N`, the negative logarithm of the Ki (pKi) in experiment [1] was less than 4.00.

`CCOC(=O)c1c(CC)nc2ccccc2c1SCCC#N`: the negative-log Ki (pKi) was 4.22 in experiment [1], 4.32 in experiment [2] and 4.03 in experiment [3].

Regarding `CCCCc1c(C)nc2ccc(OC)cc2c1SCC#N`, the pKi in experiment [1] was less than 4.00.

Consider `CCOC(=O)c1c(C)nc2ccccc2c1SCCC#N`, for which the values for the pKi in experiment [1] and in experiment [3] were 4.61 and 4.38, respectively.

With `CCOC(=O)c1cnc2ccc(F)cc2c1SCCC#N`, the negative-log Ki (pKi) in experiment [1] is 5.11; in experiment [3] it was 4.43.

Consider `C#CCCSc1c(CCCC)c(C)nc2ccc(OC)cc12`, for which the negative-log Ki (pKi) is 4.94 in experiment [1], less than 4.00 in experiment [2] and less than 4.00 in experiment [3].

As for `COc1ccc(CNc2sc3c(c2C#N)CC(C)(C)OC3)cc1`, the pIC50 in experiment [1] was 4.58.

Regarding `CCOC(=O)c1cnc2ccc(C)cc2c1SCCC#N`, the pKi was 5.16 in experiment [1] and less than 4.00 in experiment [3].

Turning to `CCOC(=O)c1cnc2ccccc2c1SCCC#N`, the figures for the negative-log Ki (pKi) in experiment [1], in experiment [2] and in experiment [3] were 4.61, less than 4.00 and less than 4.00, respectively.

Consider `COc1ccc2nc(C)cc(SCCC#N)c2c1`, for which the negative logarithm of the Ki (pKi) in experiment [1], in experiment [2] and in experiment [3] was less than 4.00 each time.

Take `CCCCc1c(C)nc2ccc(Br)cc2c1SCCC#N`: the results for the pKi in experiment [1], in experiment [2] and in experiment [3] were 4.67, less than 4.00 and less than 4.00, respectively.

On to `CCCCc1c(C)nc2ccc(OC)cc2c1SCCC#N`, for which the pKi in experiment [3] is 4.94.

For the molecule `CCCCc1c(C)nc2ccc(OC)cc2c1SCCCO`, the values for the pKi in experiment [1], in experiment [2] and in experiment [3] were 4.76, less than 4.00 and less than 4.00, respectively.

As to `CCN(CC)Cc1c(O)ccc2ccccc12`, the negative logarithm of the IC50 (pIC50) in experiment [1] is 4.58.

As to `CCCCc1c(C)nc2ccccc2c1SCCC#N`, the pKi was 5.61 in experiment [1], less than 4.00 in experiment [2] and less than 4.00 in experiment [3].
